Results taken from ChEMBL document CHEMBL1122572, “Improved synthesis and antitumor evaluation of 5,8-dideazaisofolic acid and closely related analogues” (J Med Chem, 1984).

What was measured:
[1] = In vitro inhibition of growth of the human gastrointestinal adenocarcinoma cells HaTu80; assay type: functional
Summary of the method: (§1)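 Monodispersed growing cells (0.7-1 × 10^5 in 1 mL medium) were added to wells already holding 0–50 μL of drug solution. Drug was dissolved fresh in 0.1 M NaOH and diluted with pH 7.0 phosphate buffer. Cells were incubated 72–96 h at 37 °C in humidified 8% CO₂, trypsinized and counted on a Coulter counter. IC50 was the concentration giving 50% growth inhibition versus untreated controls.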

HT-29 = assay: In vitro inhibition of growth of the human gastrointestinal adenocarcinoma cells HT-29; assay type: functional, cell-based; summary of the method: as §1
SW480 = assay: In vitro inhibition of growth of the human gastrointestinal adenocarcinoma cells SW480; assay type: functional, cell-based; summary of the method: as §1
WiDr = assay: In vitro inhibition of growth of the human gastrointestinal adenocarcinoma cells WIDR; assay type: functional, cell-based; summary of the method: as §1

Row | Structure (SMILES) | IC50 (HT-29) [µM] | IC50 (SW480) [µM] | IC50 [1] [µM] | IC50 ([1]; Homo sapiens) [µM] | IC50 (WiDr) [µM]
1 | Nc1nc(=O)c2cc(NCc3ccc(C(=O)NC(CCC(=O)O)C(=O)O)cc3)ccc2[nH]1 (stereo in doubt; form 1) |  |  | 4.5 |  | 
2 | Nc1nc(O)c2cc(N(C=O)Cc3ccc(C(=O)NC(CCC(=O)O)C(=O)O)cc3)ccc2n1 (centres undefined) | 100 | 150 |  | 95 | 195
3 | Nc1nc(=O)c2cc(NCc3ccc(C(=O)N[C@H](CCC(=O)O)C(=O)O)cc3)ccc2[nH]1 | > 300 | > 300 |  | > 300 | > 300

The next lines start with results.

Row | IC50 (HT-29) [µM] | IC50 (SW480) [µM] | Structure (SMILES) | IC50 [1] [µM] | IC50 ([1]; Homo sapiens) [µM] | IC50 (WiDr) [µM]
4 | 0.2 | 0.2 | Nc1nc(N)c2cc(NCc3ccc(C(=O)NC(CCC(=O)O)C(=O)O)cc3)ccc2n1 (centres undefined) |  | 0.15 | 0.2
5 | 0.018 | 0.015 | CN(Cc1cnc2nc(N)nc(N)c2n1)c1ccc(C(=O)N[C@@H](CCC(=O)O)C(=O)O)cc1 [METHOTREXATE] |  | 0.009 | 0.025
6 | 3.2 | 5 | CN(Cc1ccc(C(=O)NC(CCC(=O)O)C(=O)O)cc1)c1ccc2nc(N)nc(O)c2c1 (centres undefined) |  | 4.8 | 6.3
7 | 2.7 | 4.8 | Cc1c(N(C)Cc2ccc(C(=O)NC(CCC(=O)O)C(=O)O)cc2)ccc2nc(N)nc(O)c12 (centres undefined) |  | 3.6 | 4.8
8 | 1.1 | 10 | Cc1c(NCc2ccc(C(=O)NC(CCC(=O)O)C(=O)O)cc2)ccc2nc(N)nc(O)c12 (centres undefined) |  | 4 | 4
